# Experiments:
# Staphylococcus aureus [1] = experiment: Antibacterial activity against Staphylococcus aureus ATCC 29213 by broth liquid microdilution method; assay type: functional
# Summary of the method: (§1)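 Isolates were identified on an automated MicroScan WalkAway 96 system. Susceptibility was tested by broth microdilution following CLSI guidelines. MIC was taken as the lowest concentration giving complete inhibition of bacterial growth. S. aureus ATCC 29213 served as the control strain.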
# Staphylococcus aureus [2] = experiment: Antibacterial activity against methicillin-resistant Staphylococcus aureus by broth liquid microdilution method; assay type: functional; summary of the method: as §1
# Staphylococcus aureus [3] = experiment: Antibacterial activity against methicillin-sensitive Staphylococcus aureus by broth liquid microdilution method; assay type: functional; summary of the method: as §1
# Enterococcus faecalis [4] = experiment: Antibacterial activity against linezolid-resistant Enterococcus faecalis by broth liquid microdilution method; assay type: functional; summary of the method: as §1
# Enterococcus faecium [5] = experiment: Antibacterial activity against vancomycin-resistant Enterococcus faecium by broth liquid microdilution method; assay type: functional; summary of the method: as §1
# Staphylococcus aureus [6] = experiment: Potency index, ratio of linezolid MIC to test compound MIC for Staphylococcus aureus ATCC 29213; assay type: functional
# Summary of the method: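 MIC by broth microdilution per CLSI guidelines, taken as the lowest concentration giving complete growth inhibition; isolates identified on MicroScan WalkAway 96; S. aureus ATCC29213 used as control strain. Index expressed as linezolid MIC divided by test compound MIC.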
# Staphylococcus aureus [7] = experiment: Potency index, ratio of linezolid MIC to test compound MIC for methicillin-sensitive Staphylococcus aureus; assay type: functional
# Staphylococcus aureus [8] = experiment: Antibacterial activity against methicillin-resistant Staphylococcus aureus clinical isolates by broth liquid microdilution method; assay type: functional; summary of the method: as §1
# Staphylococcus aureus [9] = experiment: Antibacterial activity against methicillin-sensitive Staphylococcus aureus clinical isolates by broth liquid microdilution method; assay type: functional; summary of the method: as §1
# Enterococcus faecium [10] = experiment: Antibacterial activity against vancomycin-resistant Enterococcus faecium clinical isolates by broth liquid microdilution method; assay type: functional; summary of the method: as §1
# Enterococcus faecalis [11] = experiment: Antibacterial activity against linezolid-resistant Enterococcus faecalis clinical isolates by broth liquid microdilution method; assay type: functional; summary of the method: as §1
# [12] = molecular target: T1, MAO-A (amine oxidase [flavin-containing] A) (Homo sapiens, UniProt P21397); experiment: Inhibition of recombinant human MAOA expressed in baculovirus infected Sf9 insect cells at 30 uM using luciferin derived substrate pretreated for 15 mins followed by substrate addition and measured after 60 mins by luminescence assay relative to control; details: probe luciferin derived substrate
# T1 sequence (P21397 whole entry): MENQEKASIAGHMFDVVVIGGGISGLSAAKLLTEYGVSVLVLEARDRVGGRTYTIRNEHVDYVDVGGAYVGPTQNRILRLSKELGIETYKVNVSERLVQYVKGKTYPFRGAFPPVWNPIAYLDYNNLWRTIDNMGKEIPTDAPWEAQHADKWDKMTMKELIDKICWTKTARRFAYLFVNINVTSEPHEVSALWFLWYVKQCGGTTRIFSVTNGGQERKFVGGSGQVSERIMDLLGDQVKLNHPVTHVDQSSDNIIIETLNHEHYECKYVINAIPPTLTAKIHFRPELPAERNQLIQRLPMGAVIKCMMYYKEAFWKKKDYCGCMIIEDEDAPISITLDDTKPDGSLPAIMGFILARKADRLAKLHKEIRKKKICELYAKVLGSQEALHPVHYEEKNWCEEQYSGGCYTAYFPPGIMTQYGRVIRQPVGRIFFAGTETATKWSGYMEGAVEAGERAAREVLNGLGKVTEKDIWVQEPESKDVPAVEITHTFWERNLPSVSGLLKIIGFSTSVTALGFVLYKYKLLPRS
# Summary of the method: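 Human recombinant MAO-A with MAO-Glo luminescent kit. Compounds in DMSO (final 1% DMSO) preincubated with enzyme 15 min at room temperature, then luciferin derivative substrate added and reacted 60 min at room temperature. Luciferase detection reagent added for 20 min before luminescence read. Buffer replacing enzyme served as 100% inhibition control and DMSO as no-inhibition control; percent inhibition calculated against both.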
# HepG2 = experiment: Cytotoxicity against human HepG2 cells after 48 hrs by MTT assay; assay type: cell-based; details: HepG2, 48 h
# Summary of the method: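 HepG2 cells grown in RPMI1640 with 10% FBS; about 4×10⁴ cells per well seeded in MEM, incubated 24 h at 37 ℃ in 5% CO₂, then exposed to compounds at indicated final concentrations for 48 h. MTT added (final 0.5 mg/mL) for 4 h at 37 ℃, formazan dissolved in DMSO, absorbance read at 492 nm. Triplicate runs; IC50 as mean ± SD.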
# [13] = Half life in human liver microsomes at 1.5 uM in presence of NADPH by LC-MS analysis; assay type: ADME, microsome
# Summary of the method: (§2)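 Human liver microsomes with 1.5 µM compound in a 0.75 mg/mL microsome mix were pre-warmed at 37 °C for 5 min. Reaction started with NADPH (6 mM stock). Samples were quenched with acetonitrile plus internal standard at 0, 5, 15, 30 and 45 min, then read by LC/MS, in duplicate. T1/2 = ln(2)/k from the log-linear slope; Clint derived from T1/2; % remaining read at 45 min.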
# [14] = Intrinsic clearance in human liver microsomes at 1.5 uM pretreated for 5 mins followed by NADPH addition measured after 5 to 45 mins by LC-MS analysis; assay type: ADME, microsome; details: read-out: CLH; summary of the method: as §2
# [15] = Stability in human liver microsomes assessed as parent compound remaining at 1.5 uM pretreated for 5 mins followed by NADPH addition measured after 45 mins by LC-MS analysis; assay type: ADME, microsome; details: read-out: Stability; summary of the method: as §2
SMILES,MIC (Staphylococcus aureus [1]),MIC (Staphylococcus aureus [2]),MIC (Staphylococcus aureus [3]),MIC (Enterococcus faecalis [4]),MIC (Enterococcus faecium [5]),Ratio (Staphylococcus aureus [6]),Ratio (Staphylococcus aureus [7]),MIC50 (Staphylococcus aureus [8]),MIC90 (Staphylococcus aureus [8]),MIC (Staphylococcus aureus [9]),MIC50 (Staphylococcus aureus [9]),MIC90 (Staphylococcus aureus [9]),MIC (Enterococcus faecium [10]),MIC50 (Enterococcus faecium [10]),MIC90 (Enterococcus faecium [10]),MIC (Enterococcus faecalis [11]),MIC50 (Enterococcus faecalis [11]),MIC90 (Enterococcus faecalis [11]),"inhibition at 1 h, 30 µM [12]",other results
CC(=O)NC[C@H]1CN(c2ccc(-c3ccc(/C=N/N4CCCCC4)cc3)c(F)c2)C(=O)O1,0.25 µg/mL,0.25 µg/mL,0.25 µg/mL,0.25 µg/mL,0.5 µg/mL,–,–,–,–,–,–,–,–,–,–,–,–,–,–,–
CC(=O)NC[C@H]1CN(c2ccc(-c3ccc(/C=N/N4CCSCC4)cc3)c(F)c2)C(=O)O1,0.0675 µg/mL,0.0675 µg/mL,0.0675 µg/mL,0.0675 µg/mL,0.0675 µg/mL,15 - 30,15 - 30,0.125 µg/mL,0.25 µg/mL,0.0625 to 0.25 µg/mL,0.125 µg/mL,0.25 µg/mL,0.0625 to 0.5 µg/mL,0.15 µg/mL,0.5 µg/mL,0.0625 to 0.25 µg/mL,0.125 µg/mL,0.5 µg/mL,81%,–
CC(=O)NC[C@H]1CN(c2ccc(-c3ccc(/C=N/N4CCN(C(=O)c5cccnc5)CC4)cc3)c(F)c2)C(=O)O1,0.125 µg/mL,0.125 µg/mL,0.125 µg/mL,0.125 µg/mL,0.125 µg/mL,–,–,–,–,–,–,–,–,–,–,–,–,–,–,–
CC(=O)NC[C@H]1CN(c2ccc(-c3ccc(/C=N/N4CCN(C(=O)c5ccco5)CC4)cc3)c(F)c2)C(=O)O1,0.25 µg/mL,0.25 µg/mL,0.125 µg/mL,0.25 µg/mL,0.25 µg/mL,–,–,–,–,–,–,–,–,–,–,–,–,–,–,–
CC(=O)NC[C@H]1CN(c2ccc(-c3ccc(/C=N/N4CC[S+]([O-])CC4)cc3)c(F)c2)C(=O)O1,0.0675 µg/mL,0.0675 µg/mL,0.0675 µg/mL,0.0675 µg/mL,0.0675 µg/mL,15 - 30,15 - 30,0.125 µg/mL,0.25 µg/mL,0.0625 to 0.25 µg/mL,0.125 µg/mL,0.25 µg/mL,0.0625 to 0.5 µg/mL,0.125 µg/mL,0.5 µg/mL,0.0625 to 0.25 µg/mL,0.125 µg/mL,0.5 µg/mL,88%,–
CC(=O)NC[C@H]1CN(c2ccc(-c3ccc(/C=N/N4CCN(C)CC4)cc3)c(F)c2)C(=O)O1,0.0675 µg/mL,0.0675 µg/mL,0.0675 µg/mL,0.0675 µg/mL,0.0675 µg/mL,15 - 30,15 - 30,0.0625 µg/mL,0.125 µg/mL,0.0625 to 0.25 µg/mL,0.0625 µg/mL,0.125 µg/mL,0.0625 to 0.5 µg/mL,0.25 µg/mL,0.5 µg/mL,0.0625 to 0.25 µg/mL,0.125 µg/mL,0.125 µg/mL,71%,"IC50 (HepG2): 0.82 µM; half-life at 1.5 µM [13]: 1.21 h; CLint scaled at 1.5 µM [14]: 23.9 mL/min/kg; remaining at 0.75 h, 1.5 µM [15]: 64.7%"
CC(=O)NC[C@H]1CN(c2ccc(-c3ccc(/C=N/N4CCN(C(=O)c5cccs5)CC4)cc3)c(F)c2)C(=O)O1,0.125 µg/mL,0.25 µg/mL,0.25 µg/mL,0.5 µg/mL,0.5 µg/mL,–,–,–,–,–,–,–,–,–,–,–,–,–,–,–
CC(=O)NC[C@H]1CN(c2ccc(N3CCOCC3)c(F)c2)C(=O)O1 [LINEZOLID],1 µg/mL,1 µg/mL,1 µg/mL,> 16 µg/mL,2 µg/mL,–,–,2 µg/mL,4 µg/mL,1 to 2 µg/mL,2 µg/mL,2 µg/mL,1 to 4 µg/mL,2 µg/mL,4 µg/mL,> 16 µg/mL,> 16 µg/mL,> 16 µg/mL,74%,"MIC (Staphylococcus aureus [8]): 1 to 4 µg/mL; IC50 (HepG2): > 25 µM; remaining at 0.75 h, 1.5 µM [15]: 104%"
CC(=O)NC[C@H]1CN(c2ccc(-c3ccc(CNCc4cnn[nH]4)cc3)c(F)c2)C(=O)O1 [RADEZOLID],0.5 µg/mL,0.5 µg/mL,0.5 µg/mL,0.5 µg/mL,0.5 µg/mL,–,–,–,–,–,–,–,–,–,–,–,–,–,–,–

# Source: ChEMBL document CHEMBL4265926, “Synthesis and antibacterial activity evaluation of novel biaryloxazolidinone analogues containing a hydrazone moiety as promising antibacterial agents” (Eur J Med Chem, 2018)
